RORA act: activates the human nuclear receptor RORA; P35398; CHO-K1 Gal4-RORA LBD luciferase reporter, luminescence; percent increase over mock-subtracted basal signal; activation, % at 10 µM; hit rate 1.5% among 65,000; AID 560;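 active means activation above the mean of all tested compounds plus 3 SD, cut at about 49% in these data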;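 further: 0% = DMSO-treated RORA cells and 100% = added signal equal to DMSO minus mock-transfected cells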
CD11b adhes enh: increases human CD11b/CD18 adhesion to fibrinogen. activation, % at 10 µM. hit rate 0.07% among 93,000. K562 CD11b/CD18 adhesion to fibrinogen, ATPlite luminescence. P05107+P11215;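 active means 10 µM primary screen giving 50% or more activity, confirmed by 40% or more on retest at that dose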
CD11b adhes inh: inhibitors of human CD11b/CD18 binding to fibrinogen | P05107+P11215 | inhibition, % at 10 µM | AID 1497 | K562 CD11b/CD18 adhesion to fibrinogen, ATPlite luminescence; Mn2+ added to activate the integrin | hit rate 0.54% among 93,000;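 active means primary inhibition of 50% or more at 10 µM, then 40% or more on retest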
SF-1 act: SF-1 (human) activation | activation, % at 10 µM | Q13285 | hit rate 1.9% among 65,000 | CHO-K1 Gal4-SF-1 LBD luciferase reporter; % increase over DMSO SF-1-specific signal | AID 522;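 active means activation above the mean activation of all tested compounds plus 3 SD, cut at about 50% in these data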
Target sequence (Q13285 whole entry, looked up, the tested form may be a part): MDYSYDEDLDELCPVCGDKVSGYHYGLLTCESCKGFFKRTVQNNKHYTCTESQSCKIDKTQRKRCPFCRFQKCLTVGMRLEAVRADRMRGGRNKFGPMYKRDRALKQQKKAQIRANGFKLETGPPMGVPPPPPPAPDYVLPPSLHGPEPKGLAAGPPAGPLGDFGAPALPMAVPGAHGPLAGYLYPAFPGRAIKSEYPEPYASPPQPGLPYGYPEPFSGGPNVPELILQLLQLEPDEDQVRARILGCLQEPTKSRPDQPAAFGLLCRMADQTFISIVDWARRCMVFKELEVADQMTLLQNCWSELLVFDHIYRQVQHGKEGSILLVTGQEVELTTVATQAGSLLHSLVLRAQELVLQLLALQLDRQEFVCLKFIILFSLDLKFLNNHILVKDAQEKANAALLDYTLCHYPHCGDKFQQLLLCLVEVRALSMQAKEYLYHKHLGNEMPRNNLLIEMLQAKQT
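Compound – one dose, 10 µM compound, 1% DMSO · Test system – transient Gal4-SF-1 LBD reporter, CHO-K1 · Input – 4,000 cells in each well · Read-out basis – percent activation relative to DMSO median and mock-transfected background · Replicates – single measurement per compound · Technique – steady-glow luciferase luminescence, read after 15 min reagent incubation · Timing – 20 h compound treatment, 37 °C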
Calb biofilm kill: kills Candida albicans biofilms. C. albicans biofilm + clotrimazole, Alamar Blue. inhibition, % at 6 µM. hit rate 0.14% among 85,000;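 active means inhibition above 20%; inactive means inhibition below 20%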;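 further: preformed 24 hr biofilms exposed to compound for 48 hr; 0% = biofilm without compound and 100% = blank killed by clotrimazole plus chlorhexidine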
MT1-MMP txn act: MT1-MMP promoter transcription activation. hit rate 0.16% among 86,000. activation factor at 10 µM. HT1080 MT1-MMP promoter luciferase reporter, luminescence, overnight; active compounds read high;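 active means activation factor of at least 2 for MT1-MMP transcription at 10 µM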
Starred values were filed as active, the others as inactive; / = no result shown. The list is not random: actives were taken first. Their share in the collection is about 2.2%.

SMILES	RORA act	CD11b adhes enh	CD11b adhes inh	SF-1 act	Calb biofilm kill	MT1-MMP txn act
CCN(CC)c1ccc2cc(-c3nnc(-c4ccncc4)o3)c(=O)oc2c1	25	-2	-12	73*	/	1.4
O=C(COc1ccccc1)Nc1nc2ccccc2[nH]1	55*	-2	-4	60*	6	1.4
O=C(Nc1nc2ccccc2s1)c1ccc(OCC2CCCO2)cc1 (stereo not given)	/	-6	73	/	/	/
FC(F)(F)Oc1ccc(Nc2nc3ccccc3o2)cc1	71*	2	-2	39	2	2.2*
O=[N+]([O-])c1cc([N+](=O)[O-])c2cccnc2c1Oc1ccccc1O	/	-10	90*	/	/	/
c1ccc2sc(-c3ccc4c(c3)OCO4)nc2c1	-25	-3	20	-37	4	0.8
Cc1cc(C2=NNC(=NC3CC3)SC2)c(C)n1-c1ccccc1	/	-5	98*	/	/	/
Cc1ccc(S(=O)(=O)c2c(C(=O)c3ccccc3)cnc3cc4c(cc23)OCCO4)cc1	/	4	1	/	/	/
COc1cccc(CNc2ccc3c(c2)CCC3)c1	/	0	24	/	3	1.5
Cc1csc(NC(=O)c2cccs2)n1	18	3	/	53*	7	1.3
O=C1c2ccccc2C(=O)N1CCOc1ccccc1	/	/	/	/	5	2.1*
COc1ccc(NC(=O)c2cc(C(C)C)on2)c(OC)c1	70*	-3	5	50*	6	1.5
CCCCN1CNC(=S)N(Cc2ccccc2)C1	/	-3	-1	/	/	/
Cn1c(N)c(C(=O)COC(=O)c2cc(C3CC3)nc3ccccc23)c(=O)n(Cc2ccccc2)c1=O	/	/	/	/	/	1
Cc1cnc(C(=O)Nc2cccc(S(=O)(=O)N(C)C)c2)cn1	/	1	-8	/	/	/
COc1ccc(-c2csc(NC(=O)CC(C)C)n2)cc1	/	/	/	/	9	1.4
Cn1nnnc1SCC(=O)Nc1ccccc1N1CCOCC1	16	-1	7	-14	4	1
CCn1c(C(=O)N2CCc3ccccc3C2)cc2oc3ccccc3c21	/	-8	32	/	3	1
CC(C)Cn1c(N)c(C(=O)COC(=O)c2cc(-c3ccccc3)nc3ccccc23)c(=O)n(C)c1=O	/	/	/	/	/	1.1
O=C(Nc1ccc2nn(-c3ccccc3)nc2c1)c1cccs1	12	68	0	70*	1	1.8
Cc1ccc(CN2CCN(/N=C/c3cc(Br)cc(Br)c3O)CC2)c(C)c1	/	6	-9	/	/	/
O=C(O)CCCCCCCCCC(=O)c1cccs1	/	1	16	/	9	0.9
O=S(=O)(N/N=C\c1cccnc1)c1ccccc1	/	-3	10	/	/	/
CC1CC1C(=O)OCc1cc(=O)n2cc(Br)ccc2n1 (stereo not given)	32	-1	-4	55*	6	1.3
Cc1nnc(NC(=O)CSc2nnc(Cc3cccn3C)n2-c2cccc(C(F)(F)F)c2)s1	9	1	-7	32	24*	1
SMILES	RORA act	CD11b adhes enh	CD11b adhes inh	SF-1 act	Calb biofilm kill	MT1-MMP txn act
COC(=O)Nc1ccc(S(=O)(=O)N2CCCc3ccccc32)cc1	53*	-1	9	37	8	0.7
COC(=O)Nc1ccc(OCc2ccccc2)cc1	32	2	15	72*	1	1.2
CSc1nc2ccc(NS(=O)(=O)c3cccc(Cl)c3Cl)cc2s1	/	-5	83	/	/	/
COC(=O)c1cc(OC)c(OC)cc1NC(=O)C(C)c1ccc([N+](=O)[O-])cc1 (stereo not given)	/	-4	10	/	/	/
OCc1cn(-c2ccccc2)nc1-c1ccc2c(c1)OCCO2	73*	-9	6	43	4	2.1*
COC(=O)c1[nH]c2cc(C)ccc2c1NC(=O)CN1CCCc2ccccc21	8	/	/	14	/	2.2*
COc1ccc(-c2cn3c(C)c(C(=O)NC(C)(C)C)sc3n2)cc1	56*	/	/	48	5	1.8
O=C(Nc1ccc2c(c1)OCO2)c1noc2c1CCCCC2	14	-5	6	18	-1	0.6
COc1ccc(CC(=O)Nc2ccc(C(=O)Nc3ccccc3C(=O)O)cc2)cc1OC	/	-3	-37	/	/	/
Cc1cc(C)n(C(=O)c2ccc(C)c(S(=O)(=O)N3CCCC3)c2)n1	-9	-4	-2	-4	-2	1.1
COc1ccccc1C(=O)Nc1ccc2c(c1)OCCO2	33	/	/	76*	6	1.6
O=C(Nc1ccc2c(c1)OCO2)c1cccs1	26	-1	-3	61*	1	1.4
CN(C)c1ccc(O)c2c1CC1CC3[C@@H](N(C)C)C(=O)C(C(N)=O)=C(O)[C@]3(O)C(=O)C1=C2O (stereo not given in full)	0	/	/	-6	25*	1
CCOC(=O)N1CCN(C(=O)c2cc(-c3ccc(OCC)cc3)nc3ccccc23)CC1	136*	-6	54	71*	-2	0.8
CCN(CC)S(=O)(=O)c1ccc2nc(NC(=O)c3cccs3)sc2c1	49*	15	-34	25	/	1.3
COc1ccc2[nH]c(=O)c(CN(Cc3ccccc3)Cc3nnnn3CC3CCCO3)cc2c1 (stereo not given)	83*	-3	8	57*	7	1
c1ccc2nc3c(nc2c1)sc1nc2ccccc2n13	-13	2	1	6	0	1
CCCC(=O)N=C1SC2CS(=O)(=O)CC2N1c1ccc(-c2nc3ccc(C)cc3s2)cc1 (stereo not given)	/	5	14	/	/	/
Cc1ccc2nc(SCC(=O)N3CCCC3)[nH]c2c1	74*	-3	-6	53*	7	0.9
COc1ccc(S(=O)(=O)Nc2cc(Sc3ncn[nH]3)c(O)c3ccccc23)cc1	/	-5	90*	/	/	/
O=C(/C=C/Nc1cccc(F)c1)c1ccco1	/	1	-12	/	-4	1.2
Clc1cc(Cl)c2nc(N3CCOCC3)sc2c1	21	/	/	58*	9	1.5
CCCCCC1=C2CNC(C)(C(=O)OC)C=C2C(C)C1=O (stereo not given)	/	/	/	/	/	1.1
CC(=O)Oc1ccc2cc(-c3nc4ccccc4n3C)c(=O)oc2c1	76*	1	-1	65*	/	1.5
